For one data set, the target named is Cytochrome P450 3A4 (Homo sapiens, UniProt P08684). The experiment in a line: Inhibition of CYP3A4 in human liver microsomes by LC-MS/MS analysis. In general terms: Microsomes from liver hold many membrane-bound enzymes, among them those of drug oxidation.
Data set [1] in a line: Kinetic solubility of compound in pH 7.4 PBS by LC-MS/MS analysis. Type of data set: physicochemical. The settings on record: for solubility kinetic: PBS, read-out: Kinetic_solubility. The essentials:
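Kinetic solubility in PBS, pH 7.4; run by a CRO (Pharmaron or Cyprotex) under its standard protocol.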

The nature of data set [2]: Inhibition of hedgehog signaling pathway in mouse ASZ cells assessed as decrease in Gli1 mRNA expression after 48 hrs by qRT-PCR analysis. Type of data set: cell-based. The essentials:
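Murine BCC line ASZ (Ptch+/-), 80% confluent, seeded at 10,000 cells/well in 154CF medium (2% FBS), 24 h, then serum-free medium 24 h (37°C, 5% CO2). Treated 48 h with compound at 10–0.001 μM or DMSO vehicle. Gli1 mRNA measured by qRT-PCR against actin B internal control; concentrations lowering actin B were excluded. IC50 as mean ± SEM, repeat experiments in triplicate.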

The target of the next data set is hERG (KCNH2) (Homo sapiens, UniProt Q12809). The experiment in a line: Inhibition of human ERG expressed in CHO cells at 25 uM by electrophysiology assay relative to control. Type of data set: cell-based. The conditions noted are these: CHO cells expressing human ERG.
Chain of hERG (KCNH2) (Q12809 whole entry): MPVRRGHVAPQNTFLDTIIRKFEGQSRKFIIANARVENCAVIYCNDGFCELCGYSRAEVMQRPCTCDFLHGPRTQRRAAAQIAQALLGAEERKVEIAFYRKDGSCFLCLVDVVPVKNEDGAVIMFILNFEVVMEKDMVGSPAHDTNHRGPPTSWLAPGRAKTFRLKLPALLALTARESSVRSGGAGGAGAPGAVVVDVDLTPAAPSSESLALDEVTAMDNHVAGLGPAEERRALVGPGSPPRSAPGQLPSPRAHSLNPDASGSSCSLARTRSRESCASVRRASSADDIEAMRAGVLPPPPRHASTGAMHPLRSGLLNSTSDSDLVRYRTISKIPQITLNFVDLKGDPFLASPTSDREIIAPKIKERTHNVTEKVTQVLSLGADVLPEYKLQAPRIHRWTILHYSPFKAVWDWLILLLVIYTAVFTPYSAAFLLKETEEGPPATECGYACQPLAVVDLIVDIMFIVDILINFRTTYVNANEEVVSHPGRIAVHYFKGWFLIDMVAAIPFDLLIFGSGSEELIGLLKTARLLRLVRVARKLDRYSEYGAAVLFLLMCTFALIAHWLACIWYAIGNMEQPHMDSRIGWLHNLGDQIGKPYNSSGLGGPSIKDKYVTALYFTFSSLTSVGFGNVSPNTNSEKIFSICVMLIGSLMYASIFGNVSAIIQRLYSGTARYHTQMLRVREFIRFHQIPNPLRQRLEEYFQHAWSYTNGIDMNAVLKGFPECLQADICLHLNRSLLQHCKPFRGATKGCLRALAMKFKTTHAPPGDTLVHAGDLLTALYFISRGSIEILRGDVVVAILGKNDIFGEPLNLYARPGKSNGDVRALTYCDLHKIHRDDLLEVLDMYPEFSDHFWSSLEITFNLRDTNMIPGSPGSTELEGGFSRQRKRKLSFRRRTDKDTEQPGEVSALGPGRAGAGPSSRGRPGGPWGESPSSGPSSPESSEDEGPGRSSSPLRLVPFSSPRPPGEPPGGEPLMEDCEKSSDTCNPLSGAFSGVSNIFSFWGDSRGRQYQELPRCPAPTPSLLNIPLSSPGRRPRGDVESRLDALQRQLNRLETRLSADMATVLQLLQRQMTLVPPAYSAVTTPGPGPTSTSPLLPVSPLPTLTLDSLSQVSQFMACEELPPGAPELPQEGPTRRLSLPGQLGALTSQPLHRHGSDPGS
Data set [3] is filed under the species Mus musculus. The experiment in a line: Potency index, ratio of IC50 for PSZ to IC50 for test compound for inhibition of hedgehog signaling pathway in mouse ASZ cells assessed as decrease in Gli1 mRNA expression after 48 hrs by qRT-PCR analysis. Type of data set: cell-based. A general note: In qPCR the cycle at which signal appears reflects the starting amount.

A short description of data set [4]: Half life in human liver microsomes at 1 uM by LC-MS/MS analysis.
The conditions of data set [5]: human, microsomes, 1 µM.
The species entered for data set [6] is Mus musculus. The experiment in a line: Inhibition of hedgehog signaling pathway in hedgehog-dependent mouse Ptch-CKO cells assessed as inhibition of cell growth.

≈ marks a conversion by molar mass, not a printed value.

Chain of Cytochrome P450 3A4 (P08684 whole entry): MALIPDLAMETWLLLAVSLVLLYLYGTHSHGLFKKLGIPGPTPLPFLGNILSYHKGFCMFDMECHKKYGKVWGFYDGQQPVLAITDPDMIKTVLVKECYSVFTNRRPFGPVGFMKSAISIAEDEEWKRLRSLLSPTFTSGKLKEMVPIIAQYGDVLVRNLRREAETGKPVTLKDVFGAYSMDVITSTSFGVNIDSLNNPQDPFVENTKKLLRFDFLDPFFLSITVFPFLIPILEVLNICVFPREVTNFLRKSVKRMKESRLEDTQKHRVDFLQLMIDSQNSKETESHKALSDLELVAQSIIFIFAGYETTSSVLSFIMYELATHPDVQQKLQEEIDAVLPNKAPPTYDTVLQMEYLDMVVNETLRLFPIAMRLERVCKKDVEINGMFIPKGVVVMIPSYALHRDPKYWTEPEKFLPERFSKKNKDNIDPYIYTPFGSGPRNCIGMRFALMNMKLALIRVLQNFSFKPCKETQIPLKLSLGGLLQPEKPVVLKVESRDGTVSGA

The term IC50 denotes the point on the concentration scale where inhibition reaches its midpoint. For orientation: inhibition means the percentage by which the read-out fell short of the control. On to `CC1(c2ccc(Cl)cc2Cl)OCC(COc2ccc(N3CCN(c4ccc(-n5cnn(CCC(=O)O)c5=O)cc4)CC3)cc2)O1` (centres undefined), for which the 50% inhibitory concentration (IC50) was more than 20000 nM at Cytochrome P450 3A4 and 12 nM in data set [2]. Besides, in data set [1], the solubility kinetic came to 0.781 µM (≈ 0.511 µg/mL). Also, on hERG (KCNH2), at 25 µM the inhibition was 3.6%.

For `C[C@]1(c2ccc(F)cc2F)C[C@H](COc2ccc(N3CCN(c4ccc(-n5cnn(CCC(=O)O)c5=O)cc4)CC3)cc2)CO1`, in data set [2], the IC50 was 32 nM.

A word on the GI50: it is the concentration at which growth is held to half of that of the control. On to `CC[C@@H](C)n1ncn(-c2ccc(N3CCN(c4ccc(OC[C@@H]5CO[C@@](C)(c6ccc(F)cc6F)C5)cc4)CC3)cc2)c1=O`, for which the results for the IC50 (at Cytochrome P450 3A4; in data set [2]) were more than 20000 nM and 190 nM, respectively. The Ratio IC50 in the data set listed under Mus musculus [3] was found to be 2.5. Moreover, in data set [4], the t1/2 was 1.03 h. The same molecule yielded a CLH in data set [5] of 37.4 µL/min/mg. The GI50 in the data set listed under Mus musculus [6] is 610 nM.

On to `C[C@]1(c2ccc(F)cc2F)C[C@H](COc2ccc(N3CCN(c4ccc(NC(=O)c5cccnc5)cc4)CC3)cc2)CO1`, for which the solubility kinetic in data set [1] stood at 1.56 µM (≈ 0.912 µg/mL). Besides, in data set [2], the concentration for half-maximal inhibition (IC50) is more than 10000 nM.

Regarding `C[C@]1(c2ccc(F)cc2F)C[C@H](COc2ccc(N3CCN(c4ccc(-n5cnn(CCCO)c5=O)cc4)CC3)cc2)CO1`, the solubility kinetic in data set [1] worked out at 1.56 µM (≈ 0.945 µg/mL). In data set [2], the IC50 came out at 20 nM.

In the case of `C[C@]1(c2ccc(F)cc2F)C[C@H](COc2ccc(N3CCN(c4ccc(-n5cnn(CC(=O)O)c5=O)cc4)CC3)cc2)CO1`, the IC50 in data set [2] amounted to 150 nM.

`C[C@]1(c2ccc(F)cc2F)C[C@H](COc2ccc(N3CCN(c4ccc(NC(=O)NN)cc4)CC3)cc2)CO1`: the half-maximal inhibitory concentration (IC50) in data set [2] came out at 220 nM.

On to `CC(=O)c1cccc(C(=O)Nc2ccc(N3CCN(c4ccc(OC[C@@H]5CO[C@@](C)(c6ccc(F)cc6F)C5)cc4)CC3)cc2)c1`, for which the IC50 is more than 20000 nM against Cytochrome P450 3A4 and 24 nM in data set [2]. Besides, the solubility kinetic in data set [1] was 3.13 µM (≈ 1.96 µg/mL). The t1/2 in data set [4] was determined as 1.92 h. On hERG (KCNH2), this molecule gave an inhibition at 25 µM of 4.2%. In addition, the CLH in data set [5] is 20 µL/min/mg.

Turning to `CCC(C)n1ncn(-c2ccc(N3CCN(c4ccc(OCC5COC(Cn6cncn6)(c6ccc(Cl)cc6Cl)O5)cc4)CC3)cc2)c1=O` (centres undefined) [ITRACONAZOLE], the solubility kinetic in data set [1] was 0.8 µM (≈ 0.565 µg/mL). This molecule had a t1/2 in data set [4] of 0.45 h. The same molecule gave an inhibition at 25 µM at hERG (KCNH2) of less than 1%.

On to `C[C@]1(c2ccc(F)cc2F)C[C@H](COc2ccc(N3CCN(c4ccc([N+](=O)[O-])cc4)CC3)cc2)CO1`, for which the IC50 in data set [2] was determined as 740 nM.

Consider `C[C@]1(c2ccc(F)cc2F)C[C@H](COc2ccc(N3CCN(c4ccc(N)cc4)CC3)cc2)CO1`, for which the concentration for half-maximal inhibition (IC50) in data set [2] was found to be 330 nM.

On to `C[C@]1(c2ccc(F)cc2F)C[C@H](COc2ccc(N3CCN(c4ccc(NC(=O)c5cccc(O)c5)cc4)CC3)cc2)CO1`, for which, in data set [1], the solubility kinetic amounted to 3.13 µM (≈ 1.88 µg/mL). Further, in data set [2], the half-inhibitory concentration (IC50) worked out at 190 nM. For the same molecule, the t1/2 in data set [4] was more than 3 h. For the same molecule, the CLH in data set [5] turned out to be 2.23 µL/min/mg.

With `C[C@]1(c2ccc(F)cc2F)C[C@H](COc2ccc(N3CCN(c4ccc(-n5cn[nH]c5=O)cc4)CC3)cc2)CO1`, in data set [2], the IC50 stood at 190 nM.

In the case of `C[C@]1(c2ccc(F)cc2F)C[C@H](COc2ccc(N3CCN(c4ccc(NC(=O)Oc5ccccc5)cc4)CC3)cc2)CO1`, the IC50 in data set [2] is more than 10000 nM.

In data set [1] (buffer), `CC[C@@H]([C@H](C)O)n1ncn(-c2ccc(N3CCN(c4ccc(OC[C@@H]5CO[C@@](Cn6cncn6)(c6ccc(F)cc6F)C5)cc4)CC3)cc2)c1=O` [POSACONAZOLE] returned a Kinetic_solubility of 0.781 µM. Besides, in data set [2], the IC50 was 500 nM. Besides, in data set [4], the t1/2 turned out to be 1.8 h. On hERG (KCNH2), the inhibition at 25 µM is 14.7%. The CLH in data set [5] was 21.5 µL/min/mg.
